# Experimental data pooled from the literature.
# Lines come from different studies, so protocols differ.
SMILES,tested on,assay,test system,setting,quantity,value
CN(C)c1cc(NC(=O)Cc2cncnc2)c(O)c2c1C[C@H]1C[C@H]3[C@H](N(C)C)C(O)=C(C(N)=O)C(=O)[C@@]3(O)C(O)=C1C2=O,Mycobacteroides abscessus,"microbial growth, resazurin",ATCC19977,,IC50,0.74 mg/L
C=CCO/N=c1\cc2n(-c3ccc(Cl)cc3)c3ccccc3nc-2cc1Nc1ccc(Cl)cc1,Mycobacteroides abscessus,microbial growth,,clinical isolate,MIC,> 30 µM
C=CC(=O)NC1CCN(c2ncc3ncnc(Nc4ccc(Oc5ccc6c(c5)ncn6C)c(C)c4)c3n2)CC1,SW837,cell growth or viability,,,EC50,21500 µM
COc1ccccc1C(=O)C#Cc1ccc(F)c(F)c1,Pseudomonas aeruginosa,"microbial growth, absorbance",,"100 µM, 24 h",activity vs control,83%
CN(C)c1cc(NC(=O)Cc2ccncc2)c(O)c2c1C[C@H]1C[C@H]3[C@H](N(C)C)C(O)=C(C(N)=O)C(=O)[C@@]3(O)C(O)=C1C2=O,Mycobacteroides abscessus,"microbial growth, resazurin",ATCC19977,,IC50,0.57 mg/L
CO/N=c1\cc2n(-c3ccc(Cl)cc3)c3ccccc3nc-2cc1Nc1ccc(Cl)cc1,Mycobacteroides abscessus,microbial growth,,clinical isolate,MIC,> 30 µM
CN(C)c1cc(NC(=O)CCc2cccnc2)c(O)c2c1C[C@H]1C[C@H]3[C@H](N(C)C)C(O)=C(C(N)=O)C(=O)[C@@]3(O)C(O)=C1C2=O,Mycobacteroides abscessus,"microbial growth, resazurin",ATCC19977,,IC50,5.63 mg/L
OC(C#Cc1ccc(F)c(F)c1)c1ccccc1 (stereo not drawn),Pseudomonas aeruginosa,"microbial growth, absorbance",,"100 µM, 24 h",activity vs control,97%
C=C(F)C(=O)N1CCN(c2nc(OC[C@@H]3CCCN3C)nc3c2CCN(c2cccc4cccc(Cl)c24)C3)C[C@@H]1CC#N,MIA PaCa-2,"cell growth or viability, ATP luminescence",,3D culture,IC50,0.00251 µM
Clc1ccc(Nc2cc3nc4ccccc4n(-c4ccc(Cl)cc4)c-3c/c2=N\OCc2ccccc2)cc1,Mycobacteroides abscessus,microbial growth,,clinical isolate,MIC,> 30 µM
CN(C)c1cc(NC(=O)Cc2ccn(C)n2)c(O)c2c1C[C@H]1C[C@H]3[C@H](N(C)C)C(O)=C(C(N)=O)C(=O)[C@@]3(O)C(O)=C1C2=O,Mycobacteroides abscessus,"microbial growth, resazurin",ATCC19977,,IC50,0.86 mg/L
Cc1cccc(C(=O)C#Cc2ccc(F)c(F)c2)c1,Pseudomonas aeruginosa,"microbial growth, absorbance",,"100 µM, 24 h",activity vs control,100%
O=C(NO)c1ccc(CNc2nc3cccc(-c4ccc5c(c4)OCO5)n3n2)cc1,DU-145,"cell growth or viability, SRB",,,GI50,0.47 µM
CN(C)c1cc(NC(=O)CCc2ccccc2)c(O)c2c1C[C@H]1C[C@H]3[C@H](N(C)C)C(O)=C(C(N)=O)C(=O)[C@@]3(O)C(O)=C1C2=O,Mycobacteroides abscessus,"microbial growth, resazurin",ATCC19977,,IC50,8.87 mg/L
Cc1ccccc1C(=O)C#Cc1ccc(F)c(F)c1,Pseudomonas aeruginosa,"microbial growth, absorbance",,"10 µM, 24 h",activity vs control,101%
